{"data": "Results gathered from unrelated publications", "target": "RAC-gamma serine/threonine-protein kinase (AKT3, Homo sapiens, UniProt Q9Y243)", "note": "Compare with care: the assays were run in different laboratories."}
{"Structure (SMILES)": "CCC1(CC)NC(=O)c2c(c3ccc(Cl)c(Cl)c3n2C)C1C#N (centres unmarked)", "test": "thermal stability, DSF", "setting": "10 µM", "quantity": "ΔTm", "result": "0.1 °C"}
{"Structure (SMILES)": "Cc1cc(NC(=O)c2cccc(S(F)(F)(F)(F)F)c2)cc(-n2ccn3nc(-c4cccnc4)cc23)c1", "test": "cell-free assay, competition with immobilised ligand", "setting": "1 µM", "quantity": "remaining binding", "result": "100%"}
{"Structure (SMILES)": "O=C1NC(=O)c2cc(Nc3ccc(F)cc3)c(Nc3ccc(F)cc3)cc21", "test": "cell-free assay", "setting": "0.5 µM", "quantity": "remaining signal", "result": "100%"}
{"Structure (SMILES)": "CC(=O)N1CCC(c2ccc(C(=O)NC3=NCCN3)cc2C(F)(F)F)CC1", "test": "cell-free assay, competition with immobilised ligand", "setting": "1 µM", "quantity": "remaining binding", "result": "100%"}
{"Structure (SMILES)": "CCN(CC)c1ccc(C2=NNC(=O)CC2C)cc1[N+](=O)[O-] (centres unmarked)", "test": "enzyme activity, inhibitor", "setting": "10 µM", "quantity": "remaining activity", "result": "91%"}
{"Structure (SMILES)": "Cn1c2c(Cl)c(Cl)ccc2c2cc[nH]c(=O)c21", "test": "thermal stability, DSF", "setting": "10 µM", "quantity": "ΔTm", "result": "0 °C"}
{"Structure (SMILES)": "CC/C(=N\\NC(=O)NCc1cccc(O)c1)c1ccc(O)c(C)c1O", "test": "enzyme activity, inhibitor", "setting": "0.1 µM", "quantity": "inhibition", "result": "22.8%"}
{"Structure (SMILES)": "Cc1sc(C(=O)NC2COC2)cc1-n1cc(NC(=O)Nc2c(F)cccc2Cl)cn1", "test": "enzyme activity, inhibitor", "setting": "10 µM", "quantity": "remaining activity", "result": "94.8%"}
{"Structure (SMILES)": "N#CC1c2c([nH]c3c(Cl)c(Cl)ccc23)C(=O)NC12CCCCC2 (racemic)", "test": "thermal stability, DSF", "setting": "10 µM", "quantity": "ΔTm", "result": "-0.7 °C"}
{"Structure (SMILES)": "CO[C@@H](C)c1c(Nc2ccc([C@@H](N(C)C(=O)C3CCS(=O)(=O)CC3)C(F)(F)F)cc2)cnc2cc(Cl)nn12", "test": "cell-free assay, competition with immobilised ligand", "setting": "1 µM", "quantity": "remaining binding", "result": "65%"}
{"Structure (SMILES)": "COc1cc2ncnc(Nc3ccc(Oc4ccccc4)cc3C)c2cc1OC", "test": "enzyme activity, inhibitor", "setting": "1 µM", "quantity": "inhibition", "result": "6%"}
{"Structure (SMILES)": "O=c1nc(-c2ccccn2)sc2ccccc12", "test": "binding, competition with immobilised ligand", "setting": "1 µM", "quantity": "remaining binding", "result": "100%"}
{"Structure (SMILES)": "Cc1cc(NC(=O)c2cccc3cc(-c4cccc5[nH]nc(N)c45)ccc23)ccc1F", "test": "enzyme activity, inhibitor", "setting": "0.1 µM", "quantity": "activity vs control", "result": "90%"}
{"Structure (SMILES)": "COc1cc(Cl)c(C(=O)N[C@@H](CN[C@H]2CC[C@@H](N)CC2)Cc2ccc(C#N)cc2)cc1-c1ccc(CN[C@H](C)c2ccc(C)cc2)o1", "test": "enzyme activity, inhibitor", "setting": "1 µM", "quantity": "remaining activity", "result": "97%"}
{"Structure (SMILES)": "Cn1c2c(c3ccc(Cl)c(Cl)c31)C(C#N)C1(CCCC1)NC2=O (centres unmarked)", "test": "thermal stability, DSF", "setting": "10 µM", "quantity": "ΔTm", "result": "-0.1 °C"}
{"Structure (SMILES)": "O=C1Nc2ccc(Cl)cc2C1=Cc1cc(Cl)c(O)c(Cl)c1", "test": "cell-free assay", "setting": "0.5 µM", "quantity": "remaining signal", "result": "96.9%"}
{"Structure (SMILES)": "Cn1cc(Cl)c2c(Oc3c(F)cc(Nc4cc(Cl)nc(N)n4)cc3F)ccnc21", "test": "cell-free assay, competition with immobilised ligand", "setting": "0.1 µM", "quantity": "remaining binding", "result": "98%"}
{"Structure (SMILES)": "CCCOc1ccc(OC)c(F)c1C(=O)c1ccc(C(=O)N[C@@H]2CNC[C@H]2NC(=O)c2ccc3[nH]ncc3c2)cc1", "test": "enzyme activity, inhibitor", "setting": "0.75 µM", "quantity": "remaining activity", "result": "39%"}
{"Structure (SMILES)": "O=C(Nc1ccc(Oc2ccc(F)cc2)cc1)N1CCc2ncccc2[C@H]1c1ccc(F)cc1", "test": "cell-free assay, competition with immobilised ligand", "setting": "1 µM", "quantity": "remaining binding", "result": "95%"}
{"Structure (SMILES)": "COc1cc(F)ccc1-c1ncnc(Nc2cccc(C[S@](C)(=N)=O)c2)n1", "test": "enzyme activity, inhibitor", "setting": "10 µM", "quantity": "activity vs control", "result": "100%"}
{"Structure (SMILES)": "FC(F)(F)c1ccc2c(c1)nc(-c1cccnc1)n2C1CC1", "test": "cell-free assay, competition with immobilised ligand", "setting": "1 µM", "quantity": "remaining binding", "result": "100%"}
{"Structure (SMILES)": "C#Cc1cccc(Nc2ncnc3cc(OCCOC)c(OCCOC)cc23)c1", "test": "cell-free assay", "setting": "0.5 µM", "quantity": "remaining signal", "result": "74.6%"}
{"Structure (SMILES)": "Cc1c(NC(=O)c2cc(C(N)=O)nc3cc(F)ccc23)c(C(F)(F)F)nn1Cc1ccc(C#N)cc1", "test": "cell-free assay, competition with immobilised ligand", "setting": "1 µM", "quantity": "remaining binding", "result": "81%"}
{"Structure (SMILES)": "Cn1c2c(c3ccc(Cl)c(Cl)c31)C(C#N)C1(CCNCC1)NC2=O (racemic)", "test": "thermal stability, DSF", "setting": "10 µM", "quantity": "ΔTm", "result": "-0.1 °C"}
{"Structure (SMILES)": "CNC(=O)c1cc(Oc2ccc(NC(=O)Nc3ccc(Cl)c(C(F)(F)F)c3)cc2)ccn1", "test": "enzyme activity, inhibitor", "setting": "10 µM", "quantity": "inhibition", "result": "-1%"}
{"Structure (SMILES)": "Cn1c2c(c3ccc(Cl)c(Cl)c31)C(C#N)C1(CCOCC1)NC2=O (centres unmarked)", "test": "thermal stability, DSF", "setting": "10 µM", "quantity": "ΔTm", "result": "-0.1 °C"}
{"Structure (SMILES)": "O=C(Nc1cnn(-c2csc(C(=O)NC3COC3)c2)c1)Nc1c(F)cccc1Cl", "test": "enzyme activity, inhibitor", "setting": "5 µM", "quantity": "remaining activity", "result": "97.6%"}
{"Structure (SMILES)": "N#CCCc1ccc2c(c1)-c1[nH]c3ccc([N+](=O)[O-])cc3c1CC(=O)N2", "test": "cell-free assay", "setting": "0.5 µM", "quantity": "remaining signal", "result": "95.5%"}
{"Structure (SMILES)": "Cc1ccc(C(=O)NCc2ccsc2)cc1C#Cc1cn(C(C)C)c2ncnc(N)c12", "test": "enzyme activity, inhibitor", "setting": "1 µM", "quantity": "activity vs control", "result": "79%"}
{"Structure (SMILES)": "Cc1ccc(NC(=O)c2ccc(C)c(C(F)(F)F)c2)cc1C#Cc1nn(C2CCC(O)CC2)c2ncnc(N)c12 (centres unmarked)", "test": "cell-free assay", "setting": "10 µM", "quantity": "remaining signal", "result": "94%"}
{"Structure (SMILES)": "CN1CC(Oc2cnc(C#N)cc2-c2ccn3nc(NC(=O)C4CC4)cc3c2)C1", "test": "enzyme activity, inhibitor", "setting": "1 µM", "quantity": "inhibition", "result": "7%"}
{"Structure (SMILES)": "CC(C)(C)c1nc2c(s1)c1nc(N)ncc1c1ccc(NS(=O)(=O)c3c(F)cccc3F)c(F)c12", "test": "enzyme activity, inhibitor, radiometric", "setting": "1 µM", "quantity": "remaining activity", "result": "89%"}
